Data on nine compounds can be found in ChEMBL document CHEMBL1147857, “A chromone analog inhibits TNF-alpha induced expression of cell adhesion molecules on human endothelial cells via blocking NF-kappaB activation” (Bioorg Med Chem, 2007).

pIC50: −log10 of the molar value. The source made the active and inactive calls. No cut-off for these calls is given here.

Data set [1] is described as follows: Cytotoxicity against HUVEC cells assessed as cell viability at 90 ug/ml after 24 hrs by MTT assay. In kind it is cell-based. To be noted: human, read-out: Activity. The procedure, abridged: (§1)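 Primary HUVECs were isolated by mild trypsinization, grown in M-199 with 15% FCS and ECGF, and used at passages 3–4. Cells got compound or 0.25% DMSO vehicle for 24 h. MTT (5 mg/ml) was added for the final 4 h, formazan dissolved in DMSO, and A570 read. Trypan blue exclusion confirmed the result. Runs were done at least 3 times in triplicate wells.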
On the technique in general: Tetrazolium dyes change colour on reduction, which living cells bring about.

In data set [2] the test system is HUVEC. The experiment in a line: Inhibition of TNF-alpha-induced ICAM1 expression in HUVEC cells at 90 ug/ml after 2 hrs by ELISA. Type of data set: functional. The settings on record: Homo sapiens. In short, it runs like this: (§2)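 Cell-ELISA: HUVECs were pretreated with compound for 2 h, then given TNF-α 10 ng/ml for 16 h (ICAM-1, VCAM-1) or 4 h (E-selectin). Cells were fixed in 1% glutaraldehyde and blocked with 3% milk. Specific mAbs were applied overnight at 4 °C, then HRP goat anti-mouse, with OPD substrate at pH 4.5. The reaction was stopped with H2SO4 and A490 read. % inhibition = [1 − A490(compound)/A490(control)] × 100. Three independent experiments.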
(In an ELISA, binding on a coated surface is turned into a signal by an enzyme label.)

Data set [3] has as its system HUVEC. In words: Inhibition of TNF-alpha-induced ICAM1 expression in HUVEC cells after 2 hrs by ELISA. In kind it is functional, cell-based. To be noted: Homo sapiens. In short, it runs like this: as §2
Data set [4] has as its system Liver microsomes. In words: Inhibition of NADPH-catalyzed lipid peroxidation in Wistar rat liver microsome at 90 ug/ml after 10 mins. In kind it is functional. In short, it runs like this: (§3)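 Liver microsomes came from male Wistar rats of about 200 g. Each mix held microsomes (1 mg protein), 0.025 M Tris-HCl pH 7.5, 3 mM ADP and 0.15 mM FeCl3. Mixes were preincubated 10 min at 37 °C, then 10 min with compound in DMSO. Peroxidation was started with 0.5 mM NADPH and stopped with TCA/HCl/TBA. Samples were heated at 95 °C for 30 min and TBA-reactive substance read at 535 nm.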
For orientation: Microsomes from liver hold many membrane-bound enzymes, among them those of drug oxidation.

Data set [5] in a line: Cytotoxicity against HUVEC cells assessed as cell viability at 110 ug/ml after 24 hrs by MTT assay. The settings on record: human, read-out: Activity. Type of data set: cell-based. The procedure, abridged:
as §1

Data set [6] has as its system HUVEC. In words: Inhibition of TNF-alpha-induced ICAM1 expression in HUVEC cells at 110 ug/ml after 2 hrs by ELISA. Type of data set: functional. To be noted: Homo sapiens. In short, it runs like this:
as §2

Data set [7] relates to Liver microsomes. The experiment in a line: Inhibition of NADPH-catalyzed lipid peroxidation in Wistar rat liver microsome at 110 ug/ml after 10 mins. In kind it is functional. In short, it runs like this: as §3
The nature of data set [8]: Cytotoxicity against HUVEC cells assessed as cell viability at 70 ug/ml after 24 hrs by MTT assay. Type of data set: cell-based. The settings on record: human, read-out: Activity. The procedure, abridged:
as §1

The test system of data set [9] is HUVEC. The experiment in a line: Inhibition of TNF-alpha-induced ICAM1 expression in HUVEC cells at 70 ug/ml after 2 hrs by ELISA. In kind it is functional. To be noted: Homo sapiens. In short, it runs like this: as §2
In data set [10] the test system is Liver microsomes. The experiment in a line: Inhibition of NADPH-catalyzed lipid peroxidation in Wistar rat liver microsome at 70 ug/ml after 10 mins. Type of data set: functional. In short, it runs like this: as §3
The nature of data set [11]: Cytotoxicity against HUVEC cells assessed as cell viability at 60 ug/ml after 24 hrs by MTT assay. In kind it is cell-based. To be noted: human, read-out: Activity. In short, it runs like this: as §1
Data set [12] concerns HUVEC. The experiment in a line: Inhibition of TNF-alpha-induced ICAM1 expression in HUVEC cells at 60 ug/ml after 2 hrs by ELISA. In kind it is functional. The settings on record: Homo sapiens. The procedure, abridged:
as §2

Data set [13] concerns Liver microsomes. In words: Inhibition of NADPH-catalyzed lipid peroxidation in Wistar rat liver microsome at 60 ug/ml after 10 mins. In kind it is functional. The procedure, abridged:
as §3

Data set [14] has as its system HUVEC. The experiment in a line: Inhibition of TNF-alpha-induced E-selectin expression in HUVEC cells at 90 ug/ml after 2 hrs by ELISA. Type of data set: functional. To be noted: Homo sapiens. In short, it runs like this:
as §2

The subject of data set [15] is HUVEC. The experiment in a line: Inhibition of TNF-alpha-induced VCAM1 expression in HUVEC cells at 90 ug/ml after 2 hrs by ELISA. Type of data set: functional. The settings on record: Homo sapiens. In short, it runs like this: as §2
Data set [16] deals with HUVEC. The experiment in a line: Inhibition of TNF-alpha-induced ICAM1 expression in HUVEC cells at 90 ug/ml after 2 hrs by flow cytometry. In kind it is functional. To be noted: Homo sapiens. The procedure, abridged: (§4)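 Flow cytometry: HUVECs were pretreated with compound for 2 h, then given TNF-α 10 ng/ml for 16 h (ICAM-1, VCAM-1) or 4 h (E-selectin). Cells were dislodged and stained with mAb (1.0 µg/10^6 cells, 30 min, 4 °C), then FITC goat anti-mouse IgG. Cells were fixed in 1% paraformaldehyde and 20,000 events acquired. Autofluorescence was subtracted and mean fluorescence intensity taken from three independent experiments.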

For data set [17], the system named is HUVEC. In words: Inhibition of TNF-alpha-induced E-selectin expression in HUVEC cells at 90 ug/ml after 2 hrs by flow cytometry. In kind it is functional. To be noted: Homo sapiens. In short, it runs like this: as §4
For data set [18], the system named is HUVEC. The experiment in a line: Inhibition of TNF-alpha-induced VCAM1 expression in HUVEC cells at 90 ug/ml after 2 hrs by flow cytometry. In kind it is functional. The settings on record: Homo sapiens. The procedure, abridged: as §4
The test system of data set [19] is HUVEC. In words: Inhibition of TNF-alpha-induced VCAM1 expression in HUVEC cells after 2 hrs by ELISA. To be noted: Homo sapiens. In kind it is functional, cell-based. The procedure, abridged: as §2
Data set [20] concerns HUVEC. The experiment in a line: Inhibition of TNF-alpha-induced E-selectin expression in HUVEC cells after 2 hrs by ELISA. To be noted: Homo sapiens. Type of data set: functional, cell-based. The procedure, abridged:
as §2

For data set [21], the system named is Neutrophil. In words: Inhibition of TNF-alpha-induced adhesion of neutrophils to endothelium after 2 hrs by neutrophil adhesion assay. Type of data set: functional, cell-based. The settings on record: Homo sapiens. The procedure, abridged: (§5)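 Static adhesion: HUVEC monolayers were pretreated with compound for 2 h, then given TNF-α 10 ng/ml for 6 h. Neutrophils from healthy donor blood (dextran sedimentation, Ficoll-Hypaque, hypotonic lysis) were added at 6 × 10^4/well and left 1 h at 37 °C. Bound cells were measured with OPD/CTAB/aminotriazole substrate at A490. % inhibition was calculated as for the ELISA. Three independent experiments.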

Data set [22] has as its system Neutrophil. The experiment in a line: Inhibition of TNF-alpha-induced adhesion of neutrophils to endothelium at 90 ug/ml after 2 hrs by neutrophil adhesion assay. To be noted: Homo sapiens. In kind it is functional. The procedure, abridged: as §5
Data set [23] has as its system HUVEC. The experiment in a line: Blockade of TNF-alpha-induced p65 nuclear translocation in HUVEC cells after 2 hrs by Western blot. Type of data set: functional, cell-based. To be noted: Homo sapiens. In short, it runs like this:
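HUVECs (2 × 10^6) were pretreated with or without compound for 2 h, then given TNF-α 10 ng/ml for 30 min. Extracts ran on 8% SDS-PAGE and were blotted with anti-p65, with γ-tubulin as loading control. Detection used an HRP anti-rabbit secondary and DAB.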

Data set [24] has as its system HUVEC. In words: Inhibition of TNF-alpha-induced NF-kappaB activation in HUVEC after 2 hrs by […] mobility shift assay. Type of data set: functional, cell-based. The settings on record: Homo sapiens. In short, it runs like this: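 HUVECs were pretreated with compound for 2 h, then given TNF-α 10 ng/ml for 30 min. Nuclear extract (10 µg) was incubated with 40–80 fmol of 32P-labelled NF-κB oligonucleotide in HEPES/NaCl/Tris buffer pH 7.5 with poly(dI-dC), 30 min at room temperature. Complexes were resolved on a 4% native gel and seen by autoradiography. Specificity was checked with excess unlabelled oligo.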

A short description of data set [25]: Cytotoxicity against HUVEC cells assessed as cell viability at 100 ug/ml after 24 hrs by MTT assay. In kind it is cell-based. To be noted: human, read-out: Activity. In short, it runs like this: as §1
Data set [26] concerns HUVEC. In words: Inhibition of TNF-alpha-induced ICAM1 expression in HUVEC cells at 100 ug/ml after 2 hrs by ELISA. To be noted: Homo sapiens. In kind it is functional. The procedure, abridged:
as §2

Data set [27] has as its system Liver microsomes. The experiment in a line: Inhibition of NADPH-catalyzed lipid peroxidation in Wistar rat liver microsome at 100 ug/ml after 10 mins. In kind it is functional. The procedure, abridged: as §3
The nature of data set [28]: Cytotoxicity against HUVEC cells assessed as cell viability at 80 ug/ml after 24 hrs by MTT assay. Type of data set: cell-based. The settings on record: human, read-out: Activity. In short, it runs like this: as §1
Data set [29] relates to HUVEC. The experiment in a line: Inhibition of TNF-alpha-induced ICAM1 expression in HUVEC cells at 80 ug/ml after 2 hrs by ELISA. To be noted: Homo sapiens. Type of data set: functional. In short, it runs like this: as §2
The test system of data set [30] is Liver microsomes. In words: Inhibition of NADPH-catalyzed lipid peroxidation in Wistar rat liver microsome at 80 ug/ml after 10 mins. Type of data set: functional. The procedure, abridged: as §3

As a reminder, the inhibition is the share of the control response that was lost under treatment. Read a low inhibition as a weak effect. As usually defined, the pIC50 is −log10 of the IC50, conventionally taken in molar units. The low end stands for a high IC50, the high end for a low IC50. As for `C=CCOC(=O)/C=C/c1coc2ccccc2c1=O`, the viability at 24 h, 90 ug/ml in [1] was 95%. At 90 µg/mL the inhibition in data set [2] was 64.5%. Moreover, the negative logarithm of the IC50 (pIC50) in [3] is 3.60. For the same compound, the inhibition in data set [4] is 43.4%.
For `CCOC(=O)/C=C/c1coc2cc(O)ccc2c1=O` the same measures were 95%, 68.2%, 3.57 and 32.3%.
`CCCOC(=O)/C=C/c1coc2cc(O)ccc2c1=O`: in data set [5], the viability at 24 h, 110 ug/ml is 97%. The same compound yielded an inhibition at 110 µg/mL in data set [6] of 63.5%. Further, the negative logarithm of the IC50 (pIC50) in data set [3] is 3.46. For the same compound, the inhibition in [7] was 39.8%.
On to `CC(C)OC(=O)/C=C/c1coc2ccccc2c1=O`, for which the viability at 24 h, 70 ug/ml in data set [8] was 98%. 70 µg/mL produced 73.5% inhibition in data set [9]. In data set [3], this compound had a pIC50 of 3.63. This compound also displayed an inhibition in [10] of 50.8%.
For the compound `O=c1ccoc2ccccc12` [CHROMONE], in data set [1], the viability at 24 h, 90 ug/ml came to 95%. The compound further displayed an inhibition at 90 µg/mL in data set [2] of 47.5%. In data set [4], the inhibition worked out at 25.4%.
On to `CC(C)OC(=O)/C=C/c1coc2cc(O)ccc2c1=O`, for which the viability at 24 h, 60 ug/ml in [11] came to 96%. The same compound had an inhibition at 60 µg/mL in data set [12] of 52.5%. This compound had a pIC50 in data set [3] of 3.66. In addition, in data set [13], the inhibition is 26.2%.
Regarding `CCOC(=O)/C=C/c1coc2ccccc2c1=O`, the inhibition at 90 µg/mL in data set [14] was more than 95%; in [15] it was more than 95%; in data set [16], 95%; in [17], 95%; in [2] it was 90%; in data set [18], 95%. In [22], this compound yielded an inhibition at 90 µg/mL of 65%. Further, in data set [1], the viability at 24 h, 90 ug/ml stood at 96%. This compound also showed a negative logarithm of the IC50 (pIC50) in data set [3] of 3.74. Besides, the Activity entry in data set [19], in [20] and in [21] was “Dose-dependent effect” in each case. Also, the outcome in [23] and in data set [24] was Active. In data set [4], this compound showed an inhibition of 52.9%.
Turning to `C=CCOC(=O)/C=C/c1coc2cc(O)ccc2c1=O`, in data set [25], the viability at 24 h, 100 ug/ml amounted to 97%. The inhibition at 100 µg/mL in data set [26] was 55.2%. The compound further showed a pIC50 in data set [3] of 3.56. Moreover, the inhibition in data set [27] was determined as 13.3%.
As to `CCCOC(=O)/C=C/c1coc2ccccc2c1=O`, in data set [28], the viability at 24 h, 80 ug/ml was 97%. In addition, the inhibition at 80 µg/mL in [29] was 81.8%. The pIC50 in data set [3] was 3.64. In data set [30], the inhibition is 42.5%.
